# Rows were chosen to be rich in hits. Some 2.3% of all compounds tested hit in one or more screens of this group.
# STEP inh: STEP (human) phosphatase inhibition | 360,000 compounds, 0.25% hits | inhibition, % at 20 µM | recombinant STEP, OMFP fluorogenic substrate, fluorescence | P54829 | AID 588621;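 active = inhibition at 20 µM, scaled per plate between control wells, above about 37%, limit read from the data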;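 also: 0% = DMSO with enzyme and substrate and 100% = substrate only without enzyme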
# Target sequence (P54829 whole entry, looked up): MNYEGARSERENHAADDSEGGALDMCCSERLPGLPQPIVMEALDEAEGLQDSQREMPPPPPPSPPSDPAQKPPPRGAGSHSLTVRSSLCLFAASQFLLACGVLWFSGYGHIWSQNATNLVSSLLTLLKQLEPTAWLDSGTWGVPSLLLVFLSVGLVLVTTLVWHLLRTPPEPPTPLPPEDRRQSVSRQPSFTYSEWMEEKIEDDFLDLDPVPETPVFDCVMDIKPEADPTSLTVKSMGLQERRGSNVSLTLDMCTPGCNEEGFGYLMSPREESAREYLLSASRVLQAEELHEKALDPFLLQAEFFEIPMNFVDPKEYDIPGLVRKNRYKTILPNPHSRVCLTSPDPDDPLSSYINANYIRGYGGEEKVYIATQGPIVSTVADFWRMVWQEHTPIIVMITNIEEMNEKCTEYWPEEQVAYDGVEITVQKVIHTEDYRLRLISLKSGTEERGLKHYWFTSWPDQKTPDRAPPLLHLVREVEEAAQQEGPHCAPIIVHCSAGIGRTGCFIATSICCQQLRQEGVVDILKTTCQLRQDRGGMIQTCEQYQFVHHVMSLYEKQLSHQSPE
#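 Also added – OMFP at 25 µM · Test system – STEP tyrosine phosphatase · Technique – FITC-channel fluorescence of OMFP product · Schedule – 20 min at room temperature, dark · Evaluation – control-normalized % inhibition with plate pattern correction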
# Rpn11 block: blocks the human proteasome subunit Rpn11. O00487. human 26S proteasome, Ub4-pepOG fluorescence polarization; 20S core pre-blocked with epoxomicin. inhibition, % at 20 µM. 360,000 compounds, 0.59% hits. AID 588493;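 active = inhibition at 20 µM, scaled to each plate's controls, above about 33%, limit read from the data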
# LMPTP block: blocks human LMPTP phosphatase; recombinant LMPTP-A, OMFP fluorogenic substrate, fluorescence intensity; inhibition, % at 20 µM; 360,000 compounds, 0.22% hits;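 active = compounds that cut the enzyme signal by at least half of the control window in the single-dose screen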;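 also: plate controls were DMSO wells with enzyme plus substrate for no effect and substrate without enzyme for full effect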
#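 Test system – LMPTP-A phosphatase enzyme · Quantity – 0.625 nM LMPTP-A final · Reagent – OMFP substrate, 400 µM final · Dosing – one test concentration per compound, 20 µM, with 3% DMSO overall · Timing – 50 min enzyme reaction at room temperature, protected from light · Detection – fluorescence intensity · Controls – substrate-only low control, DMSO enzyme-plus-substrate high control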
# SUMO1 PPI mod: SUMO1-SIM interaction modulation; P63165; SUMO1 binding to a labelled peptide, TR-FRET, 1 h; inhibition, % at 20 µM; 360,000 compounds, 0.33% hits; AID 602429; in the data active = inhibition above about 37%
# Target sequence (P63165 whole entry, looked up): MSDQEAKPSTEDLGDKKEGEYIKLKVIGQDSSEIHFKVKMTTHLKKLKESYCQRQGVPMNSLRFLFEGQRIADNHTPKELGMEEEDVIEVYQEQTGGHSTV
# Scp1 inh: Scp-1 (human) phosphatase inhibition; 340,000 compounds, 0.88% hits; inhibition, % at 20 µM; Q9GZU7; Recombinant Scp1, phosphopeptide, malachite green phosphate absorbance;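 active = inhibition above about 50% at 20 µM, limit read from the data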;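 also: plate controls were DMSO wells with enzyme for no effect and wells lacking enzyme for full effect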
#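 Test system: SCP-1 phosphatase catalytic domain, residues 76-261; measured by: colorimetric phosphate reagent with accelerator and stabiliser, absorbance at 630 nm; timing: enzyme reaction 45 min at room temperature, colour 5 min, stabilisation 30 min; also added: Phosphorylated 17-residue peptide substrate; compound dosing: one concentration, 20 µM, with 1.0% DMSO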
# DNMT1 inh: inhibitors of human DNMT1; P26358; DNMT1 molecular beacon, Hinp1I cleavage, fluorescence; inhibition (reported as % activation of signal), % at 10 µM; 360,000 compounds, 0.83% hits; AID 588458; in the data active = inhibition above about 50%
# Scp1 confirm: confirmation of human Scp-1 phosphatase inhibitors. recombinant SCP-1 catalytic domain, phosphate release, malachite green absorbance. shares compounds with Scp1 inh. inhibition, % at 20 µM. 2,500 compounds, 61% hits. AID 540281;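 active = inhibition of at least 30% at 20 µM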;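 also: plate controls were DMSO with enzyme for no effect and buffer wells lacking enzyme for full effect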
# MG interference: interferes with malachite green readout, flagging false Scp-1 hits | Colorimetric interference counterscreen, malachite green absorbance 630 nm | shares compounds with Scp1 inh | AID 540313 | 2,500 tested, under 10 active | apparent inhibition (interference), % at 20 µM;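 active = inhibition of at least 30% at 20 µM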;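 also: compounds added after enzyme reaction finished so only phosphate colour detection is probed; plate controls were DMSO wells with completed Scp-1 reaction for no effect and substrate wells lacking enzyme for full effect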
# Scp-1 Tm shift: validation of human Scp-1 inhibitors by thermal shift binding. shares compounds with Scp1 inh. Recombinant SCP1, Sypro Orange thermal shift Tm. thermal shift relative to vanadate control, % at 40 µM. 1,500 compounds, 25% hits. AID 540329;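 active = substances whose mean melting-temperature shift, as a percentage of the reference inhibitor's shift, reaches about 5.3%, limit read from the data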;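 also: 0% = Tm of DMSO wells and 100% = Tm with sodium orthovanadate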
# Beacon interf DR: beacon fluorescence artifact, dose response counter-screen; shares compounds with DNMT1 inh; IC50, µM; 200 tested, under 10 active; molecular beacon fluorescence, spectral interference counter-screen; call rule not given here
# DNMT1 confirm: confirmation of human DNMT1 inhibitors | shares compounds with DNMT1 inh | DNMT1 molecular beacon HinP1I cleavage, fluorescence | inhibition, % at 10 µM | 2,300 compounds, 8% hits | AID 602385;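 active = average inhibition of at least 30% in the single-concentration confirmation test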
# DNMT1 interf: shows spectral interference in the DNMT1 beacon assay; shares compounds with DNMT1 inh; DNMT1 molecular beacon spectral interference counterscreen, fluorescence 485/520; activation (fluorescence interference), % at 10 µM; 2,300 compounds, 1% hits; AID 602387;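 active = activation of at least 30% at 10 µM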;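 also: DNMT1 catalytic domain with a HinP1I cleavage step and a FAM/dabcyl DNA beacon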
# Rpn11 confirm: Rpn11 inhibition confirmation, single concentration; inhibition, % at 20 µM; purified human 26S proteasome, Ub4-pepOG fluorescence polarization; proteasome pretreated with epoxomicin; 1,900 compounds, 29% hits; shares compounds with Rpn11 block
# MMP-2 inh: counter-screen for RPN11 inhibitors: inhibition of human MMP-2; shares compounds with Rpn11 block; recombinant MMP-2, FRET peptide cleavage fluorescence; inhibition, % at 20 µM; 1,900 compounds, 4% hits; AID 602330;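 also: human MMP-2 activated beforehand with APMA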
# Thrombin FP: blocks bovine thrombin, flagging nonselective RPN11 hits; shares compounds with Rpn11 block; bovine thrombin cleavage of Ub4-pepOG, fluorescence polarization; inhibition, % at 20 µM; 1,900 compounds, 13% hits;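 active = mean inhibition at least 40% at 20 µM, or signal 3 deviations below plate average, so some actives read negative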;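 also: plate controls were thrombin with DMSO for no effect and buffer wells lacking thrombin for full effect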
# * = called active by the depositor; · = no result shown; ! = repeats disagree. Rule as the data show it, unless noted: active = inhibition above about 40%; inactive = the rest.
SMILES,STEP inh,Rpn11 block,LMPTP block,SUMO1 PPI mod,Scp1 inh,DNMT1 inh,Scp1 confirm,MG interference,DNMT1 confirm,DNMT1 interf,others
C(#CCN1CCCCC1)CN1CCCCC1,0,13,0,23,·,-3,·,·,·,·,
CC1CC2(C)C(=CC1=O)CCC1C3CCC(C)(O)C3(C)CC3OC312 (configuration not stated),0,-2,0,-5,-5,5,·,·,·,·,
Cn1cccc1/C=C1\C(=O)NC(=O)N(Cc2ccco2)C1=O,56*,-7,41,15,80*,104*,45*,-23,20,2,Scp-1 Tm shift=8.1*
CN1C(=O)C(=Cc2coc3ccccc3c2=O)C(=O)N(C)C1=O,0,14,0,3,-8,-2,·,·,·,·,
CN1CCc2nc(SCc3cccc(Br)c3)c(C#N)cc2C1,3,9,5,-11,-13,70*,·,·,2,4,
CC(C)C[C@H]1COc2cc(N3CCN(C)CC3)ccc2S(=O)(=O)N1,·,·,-2,-1,·,·,·,·,·,·,
O=C(O)Cn1cc(/C=C2\C(=O)NC(=O)N(c3ccc(Cl)cc3)C2=O)c2ccccc21,0,10,1,1,-11,67*,·,·,5,3,
CC(C)c1ccc(N2C(=O)NC(=O)/C(=C/c3cnc(-c4ccccc4)nc3)C2=O)cc1,2,11,-1,0,6,0,·,·,·,·,
Cc1ccc(S(=O)(=O)Cc2ccc(C(=O)N3CCC4(CC3)OCCO4)o2)cc1,4,-11,-1,0,57*,58*,52*,-8,1,3,Scp-1 Tm shift=1
Cc1nc2ccccc2c(=O)n1-c1cccc(C(F)(F)F)c1,0,2,-1,2,-8,0,·,·,·,·,
CN(C)c1ccc(/C=C2\C(=O)NC(=O)N(Cc3ccc(F)cc3)C2=O)cc1,-1,21,0,4,-1,-7,·,·,·,·,
CCOc1ccc(-n2c(O)c(/C=C3\C=Nc4ccccc43)c(=O)[nH]c2=O)cc1,-17,36,-1,-21,-7,2,·,·,·,·,
CC(C)OCCCNC(=O)c1c(N)n(Cc2cccs2)c2nc3ccccc3nc12,2,18,4,31,23,32,·,·,·,·,
Cc1ccccc1-n1c(C)cc(/C=C2/C(=O)NC(=O)N(Cc3ccco3)C2=O)c1C,3,14,2,1,-3,30,·,·,·,·,
C[C@]12CC[C@@H](O)CC1=CCC1C2CC[C@@]2(C)C1CC[C@@H]2N (some centres not stated),-4,-3,-2,-2,-5,81*,·,·,1,2,
COc1cc(/C=C2\C[C@H]3[C@@H]4CC=C5C[C@@H](N6CCCC6)CC[C@]5(C)[C@H]4CC[C@]3(C)[C@H]2O)cc(OC)c1OC,3,32,6,-20,10,-27,·,·,·,·,
O=C1CC(N2CCC(n3c(=O)[nH]c4ccccc43)CC2)C(=O)N1c1ccc(F)cc1 (configuration not stated),1,6,2,5,6,61*,·,·,0,2,
Cc1cc(/C=C2\C(=O)NC(=O)N(Cc3ccccc3)C2=O)c(C)n1-c1ccc(Cl)c(C(=O)O)c1,84*,38,16,32,72*,103*,60*,-19,72*,-1,Scp-1 Tm shift=8.7*;Beacon interf DR=>99
Cn1c(O)c(/C=N/NC(=O)c2ccncc2)c(=O)[nH]c1=S,0,30,-3,-20,-11,-1,·,·,·,·,
CCN(C(=O)COC(=O)Cc1ccccc1)c1c(N)n(Cc2ccccc2)c(=O)[nH]c1=O,-1,1,0,-4,-8,86*,·,·,4,3,
C[C@]12CCC3C(CC[C@H]4C[C@@H](O)CC[C@]34C)[C@H]1C=CC2=O (some centres not stated),-2,1,1,1,56*,1,-18,-18,·,·,
C=CCCC1(C2=CCCCC2)C(=O)NC(=O)NC1=O,-3,-1,-2,0,5,-1,·,·,·,·,
Cc1c(P(=S)(c2ccccc2)c2ccccc2)[n+]2ccccc2n1C,-2,79*!,7,-59,68*,-140,-11,-15,·,·,Rpn11 confirm=78*;MMP-2 inh=-249;Thrombin FP=13
COc1ccc(CN2CCN(C(=O)COc3ccc4ccccc4c3)CC2)c(OC)c1,1,-3,1,6,6,-4,·,·,·,·,
COC(=O)C1=C(c2ccc(OCc3ccccc3)cc2)C[C@@H]2CC[C@H]1N2C(=O)NCc1ccc([N+](=O)[O-])cc1,6,15,9,5,68*,-15,-32,-28,·,·,
COc1ccc(CN2CCNCC2)c(OC)c1OC,-3,-2,-4,-2,99*!,1,95*,-10,·,·,Scp-1 Tm shift=-14
C[C@]12CCC(OC(=O)CCC(=O)O)CC1=CCC1C2CC[C@]2(C)C(=O)CCC12 (some centres not stated),18,-7,-1,-1,9,91*,·,·,4,4,

# High-throughput results: PubChem BioAssay, Sanford-Burnham Center for Chemical Genomics
